Source: PubChem BioAssay (several laboratories)
Most compounds without a hit are left out; they make up all but 1.3% or so of the library.
CHT block: inhibitors of human choline transporter CHT; Q9GZV3; CHT-expressing cells, membrane potential dye, choline response; stronger effect = lower value; B-score at 10 µM; 0.86% of 310,000 active;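 active = B-score over 3 SD under the library average, and starting fluorescence ratio not unusually high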;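 note: choline stimulus applied at its EC90 after an EC20 pre-addition; B-score computed on integrated fluorescence ratio after choline addition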
proCasp7 act: counter-screen for procaspase-3 activators: activators of human procaspase-7 | P55210 | recombinant procaspase-7, Ac-DEVD-pNA absorbance 405 nm; D23A/D198A/D206A triple mutant, cannot self-cleave; scale: DMSO 0, 5 µM enzyme 100 | activation, % at 8.5 µM | 0.093% of 330,000 active | AID 463210;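 active = percent activation above the screen-wide mean plus 3 SD, cut at about 25% in these data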
Target sequence (P55210 whole entry D23A/D198A/D206A): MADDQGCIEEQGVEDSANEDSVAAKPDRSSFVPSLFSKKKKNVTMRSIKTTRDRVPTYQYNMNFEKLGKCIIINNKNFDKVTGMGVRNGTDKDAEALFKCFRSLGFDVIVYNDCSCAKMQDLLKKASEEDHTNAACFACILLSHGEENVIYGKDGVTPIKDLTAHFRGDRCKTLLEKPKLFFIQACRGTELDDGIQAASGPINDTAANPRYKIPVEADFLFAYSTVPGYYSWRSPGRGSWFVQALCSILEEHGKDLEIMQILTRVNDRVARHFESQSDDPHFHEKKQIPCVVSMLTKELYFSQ
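Assay system: Uncleavable procaspase-7 mutant enzyme / Input: 2 µM procaspase-7 mutant as dispensed / Dosing: single nominal 8.5 µM compound dose, 0.8% DMSO final / Timing: 1 h enzyme–compound preincubation and 2 h substrate reaction, both 25 °C / Detection: p-Nitroaniline absorbance at 405 nm, read at 0 and 120 min / Replication: singlicate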
procasp3 activ: activators of human procaspase-3; P42574; recombinant procaspase-3 D3A, Ac-DEVD-pNA absorbance 405 nm; activation, % at 8.5 µM; 0.11% of 330,000 active;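 active = activation above the mean of all tested compounds plus 3 SD, cut at about 21% in these data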
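Technique: 405 nm absorbance of p-nitroaniline, reads at 0 and 120 min; Test system: Procaspase-3 D3A mutant; Incubation: 1 h enzyme-compound preincubation, then 2 h substrate reaction, 25 °C; Repeats: singlicate, each compound tested once; Benchmarks: low control DMSO wells, high control DMSO plus 5 µM PC-3 D3A.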
CHT allo act: allosteric activators of human choline transporter CHT; Q9GZV3; CHT-expressing cells, membrane potential dye, choline EC20; stronger effect = higher value; LV-AA mutant CHT in HEK293 cells; B-score at 10 µM; 0.49% of 310,000 active; AID 488977;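 active = initial fluorescence not abnormally high and integrated response B-score, plate-corrected, over 3 SD above library mean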
CHT inh conf: human CHT inhibition, confirmatory screen; CHT-expressing cells, choline membrane potential dye; LV-to-AA substituted CHT, HEK293 cells; CHT activity remaining % of control (stronger effect = lower value), % at 10 µM; shares compounds with CHT block; 70% of 2,400 active;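 active = choline transporter activity left, mean of duplicates at 10 µM, below buffer-only control mean minus 3 SD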;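 note: depolarization triggered by choline at its EC90 following an EC20 pre-addition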
HEK293 CHT ctr: CHT inhibitor counter-screen hit in parental HEK293 cells | shares compounds with CHT block | membrane potential dye, choline response; active = decrease or increase beyond buffer ±3SD | membrane potential ratio readout (active if shifted either direction beyond buffer ±3SD; no single direction) at 10 µM | 4% of 2,400 active | AID 493222;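 note: parental cells lack the transporter so any hit is non-specific; ratio is peak minus trough fluorescence over baseline after EC90 choline challenge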
A number is an active result.

Screening COc1ccc(CC(NC(C)=O)C(=O)NC2CCN(c3ncccc3[N+](=O)[O-])CC2)cc1 (stereo unspecified) returned CHT block inactive, proCasp7 act inactive, procasp3 activ inactive and CHT allo act inactive.
Screening CC(C)c1ccc(S(=O)(=O)/N=C2\C=C(NS(=O)(=O)c3ccccc3)C(=O)c3ccccc32)cc1 returned CHT block -10.1, proCasp7 act inactive, procasp3 activ inactive, CHT allo act inactive, CHT inh conf 38.9% and HEK293 CHT ctr inactive.
O=S(=O)(O)c1ccc(N2N=C(c3ccccc3)CC2c2ccccc2)cc1 (stereo unspecified) was read as CHT block inactive, proCasp7 act inactive, procasp3 activ inactive and CHT allo act inactive.
For CCOC(=O)/C(C#N)=C/c1c(N2CCN(c3ccc(OC)cc3)CC2)nc2c(C)cccn2c1=O the results were CHT block inactive and CHT allo act inactive.
CCOc1ccc(NC(=O)c2cccc(NC(=O)c3ccccc3)c2)cc1 was read as CHT block inactive, proCasp7 act inactive, procasp3 activ inactive and CHT allo act inactive.
O=c1c2cc(NC(=S)NC3CCCCC3)ccc2nc2n1CCCCC2 was read as CHT block -5.4, proCasp7 act inactive, procasp3 activ inactive, CHT allo act inactive, CHT inh conf 58% and HEK293 CHT ctr inactive.
For CS(=O)(=O)c1ncc(Cl)c(C(=O)Nc2ccc(OC(F)F)cc2)n1 the results were CHT block -6.5, proCasp7 act inactive, procasp3 activ inactive, CHT allo act inactive, CHT inh conf 50% and HEK293 CHT ctr inactive.
`COc1ccc(/C=N/n2nnnc2N)c(OC)c1` gave CHT block inactive and CHT allo act inactive.
Cn1c(=O)c2c(nc(SCCN3CCOCC3)n2Cc2cccc3ccccc23)n(C)c1=O was read as CHT block inactive, proCasp7 act inactive, procasp3 activ inactive and CHT allo act inactive.
Screening Cc1c(CCC(=O)NCCCn2ccnc2)c(=O)oc2c(C)c3occ(C(C)(C)C)c3cc12 returned CHT block -5.46, proCasp7 act inactive, procasp3 activ inactive, CHT allo act inactive, CHT inh conf 28.8% and HEK293 CHT ctr inactive.
`COC(=O)c1cccc(NC(=O)c2ccc(S(=O)(=O)N3CCN(C)CC3)cc2)c1` gave CHT block -5.06, proCasp7 act inactive, procasp3 activ inactive, CHT allo act inactive, CHT inh conf 32.6% and HEK293 CHT ctr inactive.
For Nc1cc(S(=O)(=O)N2CCCCC2)ccc1Oc1ccc(Cl)cc1 the results were CHT block -9.43, proCasp7 act inactive, procasp3 activ inactive, CHT allo act inactive, CHT inh conf inactive and HEK293 CHT ctr inactive.
COc1ccc(S(=O)(=O)N2CCCOC2CNC(=O)C(=O)NCc2ccccn2)cc1 (stereo unspecified) was read as CHT block inactive, proCasp7 act inactive, procasp3 activ inactive and CHT allo act inactive.
For O=C(COC(=O)C1=NN(c2ccccc2)C(=O)CC1)Nc1nc(-c2ccc(F)cc2)cs1 the results were proCasp7 act inactive and procasp3 activ inactive.
CC(C)=CCN1CCN(Cc2nc(-c3ccc(F)cc3)cs2)CC1CCO (stereo unspecified) was read as CHT block -5.4, proCasp7 act inactive, procasp3 activ inactive, CHT allo act inactive, CHT inh conf inactive and HEK293 CHT ctr inactive.
`c1ccc(C[C@H]2CN=C(Nc3ccccc3)N2CCC2CCCC2)cc1` gave CHT block -6.8, proCasp7 act inactive, procasp3 activ inactive, CHT allo act inactive, CHT inh conf 56% and HEK293 CHT ctr inactive.
Screening CCOc1ccccc1C(=O)NC(C(=O)OCC(=O)Nc1nnc(-c2ccccc2)o1)C(C)C (stereo unspecified) returned CHT block -5.68, proCasp7 act inactive, procasp3 activ inactive, CHT allo act inactive, CHT inh conf inactive and HEK293 CHT ctr inactive.
For Cc1cc2[nH]c3ccccc3c2c(C)n1 the results were CHT block -7.3, proCasp7 act inactive, procasp3 activ inactive, CHT allo act inactive, CHT inh conf 34% and HEK293 CHT ctr inactive.
COc1ccc(C(C(=O)NC2CCCCC2)N(C(=O)c2cccs2)c2ccc3c(c2)OCO3)cc1 (stereo unspecified) was read as CHT block inactive, proCasp7 act inactive, procasp3 activ inactive and CHT allo act inactive.
